Most compounds without a hit are left out; they make up all but 1.1% or so of the library.
CAL PDZ FP-1: blocks peptide binding to the human CAL PDZ domain; Q9HD26; purified CAL PDZ, TMR-peptide fluorescence polarization, 1 h; inhibition, % at 24.9 µM; hit rate 0.92% among 300,000; AID 602252;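 active = mean inhibition of at least 30% with at least half of replicates also reaching 30%; inconclusive = no clear call, values can overlap the other calls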;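 note: 0% = DMSO neutral control and 100% = excess unlabeled competitor peptide PRC23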
miR122 inh: miR-122 inhibition in Huh7 cells; Huh7 miR-122 Renilla luciferase sensor, 48 h; neutral wells = 0, positive control = 100; activation (reporter increase), % at 12.5 µM; hit rate 0.3% among 340,000;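 active = mean replicate activation score at least 90 and every replicate individually at or above 90; inconclusive = only one of the two criteria met; inactive = neither criterion met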;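 note: higher luciferase means less miR-122 activity so hits act as miR-122 inhibitors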
PglD inh: PglD (C. jejuni) enzyme inhibition. purified PglD enzyme, DTNB colorimetric CoA detection. inhibition, % at 12.5 µM. hit rate 0.098% among 360,000; in the data active = inhibition above about 16%, passing the limit was not always enough; inconclusive = no clear call, values can overlap the other calls
CAL PDZ FP-2: blocks peptide binding to human CAL PDZ domain. Q9HD26. purified CAL PDZ, TMR-peptide fluorescence polarization, 1 h. inhibition, % at 20 µM. hit rate 0.02% among 330,000. AID 504414;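 active = highest replicate inhibition of at least 40%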;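 note: plate controls were DMSO neutral control wells for no effect and unlabeled competitor peptide control wells for full effect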
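Read-out basis: mP drop reported as inhibition | Assay system: Tagged CAL PDZ protein CerCALP, purified | Benchmarks: Unlabelled peptide for full inhibition, DMSO wells as neutral | Schedule: 1 h incubation at room temperature before polarization reading | Buffer or medium: Sodium phosphate/NaCl buffer pH 7.4 with TCEP, IgG, Thesit | Doses: Single point, 20 µM | Measured by: Fluorescence polarization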
Cneo AK release: causes C. neoformans cell lysis. lysis activity, % at 15 µM. hit rate 0.2% among 360,000. adenylate kinase release luminescence, 4 h; normalised: neutral wells 0, clomiphene wells 100;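 active = mean lysis activity across replicates of at least 80%, whatever share of replicates individually reach that level; inactive = mean lysis activity below 80%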
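Assay system: Cryptococcus neoformans yeast cells / Dosing: single-point compound dose / Timing: 4 h at 37 °C static, read 1 h later / Measured by: luminescence of released adenylate kinase using an AK detection reagent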
The depositor's hits bear a star; [ ] = remark or other dose.

Results for COc1ccccc1NC(=S)NC1CCCCC1 ?
CAL PDZ FP-1: -3; miR122 inh: 9; PglD inh: 1; CAL PDZ FP-2: 0; Cneo AK release: 5

How did CC(C)(CN1CCCC1)NC(=O)C1CCC(=O)N(CCCN2CCOCC2)C1 (stereo unspecified) do in these assays?
CAL PDZ FP-1: 92*; miR122 inh: -7; PglD inh: -2; CAL PDZ FP-2: 0; Cneo AK release: -1

What do the screens show for `CCNS(=O)(=O)c1ccc(NS(=O)(=O)c2cc(C)ccc2C)cc1`?
CAL PDZ FP-1: -4; miR122 inh: 113*; PglD inh: -5; CAL PDZ FP-2: 0; Cneo AK release: 1

What do the screens show for `O=C(N/N=C/c1cccnc1)c1[nH]ncc1Br`?
CAL PDZ FP-1: 49*; miR122 inh: -1; PglD inh: 7; CAL PDZ FP-2: 0; Cneo AK release: -1

Results for CC(C)NC(=O)Nc1ccc2c(c1)CC(=O)N([C@@H](C)CO)C[C@H](C)[C@H](CN(C)Cc1ccc(Oc3ccccc3)cc1)O2 ?
miR122 inh: 6[16.7 µM]; PglD inh: -2; Cneo AK release: -3

What do the screens show for `COc1ccc(NC(=O)N(C)C[C@H]2Oc3ccc(NC(=O)CCC(F)(F)F)cc3C(=O)N([C@@H](C)CO)C[C@H]2C)cc1`?
miR122 inh: 4[16.7 µM]; PglD inh: 2; Cneo AK release: 0

What do the screens show for `CCOc1ccc(S(=O)(=O)Nc2cc(C)ccn2)c2ccccc12`?
CAL PDZ FP-1: -2; miR122 inh: 237*; PglD inh: -1; CAL PDZ FP-2: -1; Cneo AK release: 2

How did C[C@H](CO)N1C[C@H](C)[C@H](CN(C)C(=O)CN(C)C)Oc2cc(C#Cc3cccnc3)ccc2S1(=O)=O do in these assays?
miR122 inh: -4[16.7 µM]; PglD inh: -8; Cneo AK release: 60

How did CCCc1c(C)nc(N2CCN(c3ccccc3OC)CC2)[nH]c1=O do in these assays?
CAL PDZ FP-1: 55*; miR122 inh: 7; PglD inh: 4; CAL PDZ FP-2: -3; Cneo AK release: 2

How did C/C=C/c1cnc2c(c1)C(=O)N([C@H](C)CO)C[C@@H](C)[C@H](CN(C)Cc1cncnc1)O2 do in these assays?
PglD inh: 8; Cneo AK release: 1

What do the screens show for `C[C@H]1CN([C@@H](C)CO)C(=O)Cc2cc(NC(=O)Nc3ccccc3)ccc2O[C@H]1CN(C)C(=O)Nc1ccc2c(c1)OCO2`?
miR122 inh: 10[16.7 µM]; PglD inh: 0; Cneo AK release: 102*

Results for C[C@@H]1CN([C@@H](C)CO)C(=O)c2cccc(NC(=O)c3ccncc3)c2O[C@@H]1CN(C)S(C)(=O)=O ?
miR122 inh: -1[16.7 µM]; PglD inh: -2; Cneo AK release: -1

What do the screens show for `O=C(CCC(=O)N1CCOCC1)c1ccc(F)cc1`?
CAL PDZ FP-1: 33*; CAL PDZ FP-2: -6

What do the screens show for `CN(C)C(=O)c1ccc(-c2ccc([C@H]3[C@H]4CN(CCC(F)(F)F)CCCCN4[C@H]3CO)cc2)cc1`?
miR122 inh: 54[16.7 µM]; PglD inh: 3; Cneo AK release: 85*

What do the screens show for `Cc1cc(C(=O)N2CCCC(CCC(=O)N3CCN(c4ccccn4)CC3)C2)c(C)o1` (stereo unspecified)?
CAL PDZ FP-1: 45*; miR122 inh: 0; PglD inh: -1; CAL PDZ FP-2: 0; Cneo AK release: 0

How did C[C@H]1CN([C@@H](C)CO)S(=O)(=O)c2ccc(Br)cc2O[C@H]1CN(C)CC1CCOCC1 do in these assays?
miR122 inh: 0[16.7 µM]; PglD inh: 2; Cneo AK release: -3

What do the screens show for `Cc1ccc(S(=O)(=O)CCC(=O)Nc2cccc(S(=O)(=O)N3CCCCCC3)c2)cc1`?
CAL PDZ FP-1: 32*; miR122 inh: 1; PglD inh: -4; CAL PDZ FP-2: -1; Cneo AK release: -1

Results for CCOc1cc(C(C(=O)NCC2CCCO2)N(C(=O)Cn2nnc3ccccc32)c2ccccc2C)ccc1O (stereo unspecified) ?
CAL PDZ FP-1: 50*; PglD inh: -3; CAL PDZ FP-2: -2; Cneo AK release: -5

Results for Cc1nn(C(C)(C)C)c(OC(=O)c2ccco2)c1Sc1ccccc1 ?
CAL PDZ FP-1: 141*; miR122 inh: -12; PglD inh: 3; Cneo AK release: 4

How did COc1ccccc1NS(=O)(=O)c1cc(C)ccc1C do in these assays?
CAL PDZ FP-1: -3; miR122 inh: 141*; PglD inh: 3; CAL PDZ FP-2: -1; Cneo AK release: -3

Results for O=C(O)CCCC1(C(=O)O)CCCC1 ?
CAL PDZ FP-1: -3; miR122 inh: -1; PglD inh: 0; CAL PDZ FP-2: 0; Cneo AK release: -1

How did O=C(C[C@@H]1CC[C@@H](NC(=O)C2CCC2)[C@H](CO)O1)NCCCN1CCOCC1 do in these assays?
PglD inh: -1; Cneo AK release: -3

Results for Cc1noc(C)c1NC(=O)N(C)C[C@@H]1Oc2c(NC(=O)c3cnccn3)cccc2C(=O)N([C@@H](C)CO)C[C@H]1C ?
miR122 inh: 9[16.7 µM]; PglD inh: 1; Cneo AK release: -4

How did COc1cccc(/C=C2\SC(=S)N(CCC(=O)NCCc3ccc(O)cc3)C2=O)c1 do in these assays?
CAL PDZ FP-1: 80*; miR122 inh: 10; PglD inh: -4; CAL PDZ FP-2: 0; Cneo AK release: -8

Results for COc1ccc(Nc2nc(N3CCN(C)CC3)nc3ccccc23)c(OC)c1 ?
CAL PDZ FP-1: 53*; CAL PDZ FP-2: 2

How did O=C(CSc1nccc(=O)[nH]1)NCc1ccc(Cl)cc1 do in these assays?
CAL PDZ FP-2: 0

How did Oc1ccccc1-c1nnc(SCCN2CCOCC2)n1Cc1ccccc1 do in these assays?
CAL PDZ FP-1: 56*; miR122 inh: 241*; PglD inh: -3; CAL PDZ FP-2: -2; Cneo AK release: -1

How did O=C(COC(=O)c1ccc[nH]c1=O)NCC1CCCO1 (stereo unspecified) do in these assays?
CAL PDZ FP-1: 56*; miR122 inh: -2; PglD inh: -13; CAL PDZ FP-2: 0; Cneo AK release: 0

What do the screens show for `C[C@@H]1CN([C@@H](C)CO)C(=O)c2cccc(NC(=O)Nc3ccc4c(c3)OCO4)c2O[C@@H]1CN(C)Cc1ccc2c(c1)OCO2`?
miR122 inh: -5[16.7 µM]; PglD inh: -2; Cneo AK release: -3

How did COc1ccc(C(=O)COC(=O)c2ccc(NC(C)=O)cc2)cc1[N+](=O)[O-] do in these assays?
CAL PDZ FP-1: -4; miR122 inh: 11; PglD inh: -4; CAL PDZ FP-2: -1; Cneo AK release: 0

How did CCn1cc(/C=N\NC(=O)c2csc3ccccc23)c(C)n1 do in these assays?
CAL PDZ FP-1: 32*; miR122 inh: -2; PglD inh: 5; Cneo AK release: -1

Source: PubChem BioAssay (Broad Institute)
